Measured values taken from ChEMBL document CHEMBL3525967, “In vitro glucuronidation of the antibacterial triclocarban and its oxidative metabolites” (Drug Metab Dispos, 2012).

How the values were obtained:
[1] = target: T1, UDP-glucuronosyltransferase 1A7 (Homo sapiens, UniProt Q9HAW7); assay: Drug metabolism assessed as human UGT1A7-mediated glucuronidation expressed in baculovirus infected insect sf9 cells incubated for 5 mins prior to UDPGA addition measured after 5 to 30 mins by LC-UV analysis; type: ADME
T1 sequence (Q9HAW7 whole entry): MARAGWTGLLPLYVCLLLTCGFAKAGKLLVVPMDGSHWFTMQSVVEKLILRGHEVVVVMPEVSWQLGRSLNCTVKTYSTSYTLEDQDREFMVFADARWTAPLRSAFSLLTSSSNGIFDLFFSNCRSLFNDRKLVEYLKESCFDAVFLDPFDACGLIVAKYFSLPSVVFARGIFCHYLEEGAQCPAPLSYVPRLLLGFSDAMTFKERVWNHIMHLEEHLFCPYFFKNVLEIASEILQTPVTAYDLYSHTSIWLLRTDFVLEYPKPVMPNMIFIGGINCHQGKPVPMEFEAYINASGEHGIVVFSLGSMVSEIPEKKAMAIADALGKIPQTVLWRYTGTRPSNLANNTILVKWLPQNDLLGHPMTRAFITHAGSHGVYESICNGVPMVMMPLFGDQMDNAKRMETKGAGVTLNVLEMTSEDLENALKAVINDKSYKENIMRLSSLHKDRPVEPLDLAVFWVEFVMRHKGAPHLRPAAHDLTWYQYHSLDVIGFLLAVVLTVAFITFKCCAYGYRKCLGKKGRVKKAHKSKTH
In short: (§1)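 Microsomes or Sf-9 Supersomes (5 µg protein in 200 µL 100 mM potassium phosphate pH 7.4) pre-treated with alamethicin on ice 15 min; substrate 10 µM final (2% DMSO), MgCl2 and saccharolactone 10 mM each; 5 min preincubation at 37 °C, then UDPGA to start. Samples taken at 5, 10, 15, 30 min (or 2, 5, 10, 15 min) into ACN with internal standard; LC-UV-ESI-MS/MS.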

[2] = target: T2, UDP-glucuronosyltransferase 1A4 (Homo sapiens, UniProt P22310); assay: Drug metabolism assessed as human UGT1A4-mediated glucuronidation expressed in baculovirus infected insect sf9 cells incubated for 5 mins prior to UDPGA addition measured after 5 to 30 mins by LC-UV analysis; type: ADME; in short: as §1
T2 sequence (P22310 whole entry): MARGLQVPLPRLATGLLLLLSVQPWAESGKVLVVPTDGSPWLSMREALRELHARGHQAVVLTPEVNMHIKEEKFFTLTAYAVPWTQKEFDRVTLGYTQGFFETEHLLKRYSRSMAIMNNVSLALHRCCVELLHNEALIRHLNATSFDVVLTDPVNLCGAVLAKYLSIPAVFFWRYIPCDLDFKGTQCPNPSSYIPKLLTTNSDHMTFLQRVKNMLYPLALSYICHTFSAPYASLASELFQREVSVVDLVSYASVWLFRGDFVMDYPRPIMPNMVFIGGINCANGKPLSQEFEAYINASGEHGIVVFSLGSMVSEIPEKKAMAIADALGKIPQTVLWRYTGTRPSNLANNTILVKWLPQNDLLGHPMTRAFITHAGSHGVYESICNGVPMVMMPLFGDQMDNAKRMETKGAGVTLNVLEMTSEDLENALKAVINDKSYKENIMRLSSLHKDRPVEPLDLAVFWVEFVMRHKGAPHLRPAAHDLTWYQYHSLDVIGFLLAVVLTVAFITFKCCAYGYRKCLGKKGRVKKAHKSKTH

[3] = target: T3, UDP-glucuronosyltransferase 1A8 (Homo sapiens, UniProt Q9HAW9); assay: Drug metabolism assessed as human UGT1A8-mediated glucuronidation expressed in baculovirus infected insect sf9 cells incubated for 5 mins prior to UDPGA addition measured after 5 to 30 mins by LC-UV analysis; type: ADME; in short: as §1
T3 sequence (Q9HAW9 whole entry): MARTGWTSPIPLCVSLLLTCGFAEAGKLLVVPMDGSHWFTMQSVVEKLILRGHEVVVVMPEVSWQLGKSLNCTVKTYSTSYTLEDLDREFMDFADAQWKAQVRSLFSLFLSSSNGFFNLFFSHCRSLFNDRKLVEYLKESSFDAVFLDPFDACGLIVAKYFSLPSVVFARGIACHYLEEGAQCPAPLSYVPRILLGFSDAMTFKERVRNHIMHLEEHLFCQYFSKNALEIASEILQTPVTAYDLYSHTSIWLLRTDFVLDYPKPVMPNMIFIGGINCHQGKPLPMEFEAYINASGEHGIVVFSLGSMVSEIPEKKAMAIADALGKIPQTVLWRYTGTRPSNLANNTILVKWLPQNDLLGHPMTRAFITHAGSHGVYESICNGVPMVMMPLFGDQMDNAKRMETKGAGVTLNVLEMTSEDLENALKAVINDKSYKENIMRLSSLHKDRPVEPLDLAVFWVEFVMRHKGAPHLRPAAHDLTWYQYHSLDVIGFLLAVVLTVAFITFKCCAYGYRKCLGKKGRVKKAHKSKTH

[4] = target: T4, UDP-glucuronosyltransferase 2B17 (Homo sapiens, UniProt O75795); assay: Drug metabolism assessed as human UGT2B17-mediated glucuronidation expressed in baculovirus infected insect sf9 cells incubated for 5 mins prior to UDPGA addition measured after 5 to 30 mins by LC-UV analysis; type: ADME; in short: as §1
T4 sequence (O75795 whole entry): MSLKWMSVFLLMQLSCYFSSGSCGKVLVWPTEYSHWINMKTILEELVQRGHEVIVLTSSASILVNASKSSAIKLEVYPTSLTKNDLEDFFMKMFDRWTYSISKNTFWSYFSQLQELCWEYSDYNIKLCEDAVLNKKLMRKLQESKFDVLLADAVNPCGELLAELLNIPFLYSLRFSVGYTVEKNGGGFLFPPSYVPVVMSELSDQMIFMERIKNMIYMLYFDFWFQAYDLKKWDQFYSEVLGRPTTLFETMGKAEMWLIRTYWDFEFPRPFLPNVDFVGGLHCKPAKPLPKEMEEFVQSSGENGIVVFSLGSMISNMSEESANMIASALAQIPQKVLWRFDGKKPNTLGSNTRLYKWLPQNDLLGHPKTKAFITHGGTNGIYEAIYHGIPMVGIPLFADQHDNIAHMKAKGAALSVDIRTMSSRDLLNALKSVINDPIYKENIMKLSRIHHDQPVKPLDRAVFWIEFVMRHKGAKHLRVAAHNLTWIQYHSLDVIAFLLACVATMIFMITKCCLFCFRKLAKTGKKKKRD

[5] = Drug metabolism in human intestinal microsomes assessed as glucuronidation incubated for 5 mins prior to UDPGA addition measured after 5 to 30 mins by LC-UV analysis; type: ADME, Intestine, Microsome; in short: as §1

| Structure (SMILES) | Drug metabolism [1] [pmol/min/mg] | Drug metabolism [2] | Drug metabolism [3] [pmol/min/mg] | Drug metabolism [4] | Drug metabolism [5] [pmol/min/mg] |
| --- | --- | --- | --- | --- | --- |
| O=C(Nc1ccc(Cl)c(Cl)c1)Nc1ccc(Cl)cc1O | 870 | metabolite_not_detected | 5700 | metabolite_not_detected | 5700 |
| O=C(Nc1ccc(Cl)cc1)Nc1cc(Cl)c(Cl)cc1O | 1100 | metabolite_not_detected | 5000 | metabolite_not_detected | 3900 |
| O=C(Nc1ccc(Cl)c(O)c1)Nc1ccc(Cl)c(Cl)c1 | 1700 | metabolite_not_detected | 9400 | metabolite_not_detected | 7100 |
